Measured values: ChEMBL document CHEMBL1125672, “2-acetylpyridine thiosemicarbazones. 13. Derivatives with antifilarial activity” (1991)

Columns and labels:
Onchocerca gutturosa [1] = assay: Mean motility score for treated Onchocerca gutturosa involving LLCMK2 feeder cells at a concentration of 3.05*10e-9 M at 24 h; type: functional
Method in brief: (§1)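 Single male O. gutturosa worms (obtained following abattoir slaughter) per well in Eagle's MEM with 10% heat-inactivated fetal calf serum, penicillin, streptomycin, amphotericin B and bicarbonate, over LLCMK2 feeder cells, 5% CO2 in air. Drug dissolved in DMSO; controls received matched DMSO ≤0.016%. Motility scored 0 (immotile) to 10 (maximum control activity) every 30 min to 4.5 h, then days 1, 2, 3, 4, 7.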

Onchocerca volvulus [2] = assay: Colorimetric quantification of male Onchocerca volvulus viability, expressed as % inhibition of formazan formation at 3.1*10e-6 M conc. by using tetrazolium Dye MTT assay; type: functional
Method in brief: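 Male O. volvulus dissected from human nodules within 24 h (kept in medium on ice), cultured without feeder cells in medium with 10% serum; drug from DMSO stock. MTT after 96 h: single worm, 0.5 mg/mL MTT, 30 min at 36.5 °C, formazan dissolved in DMSO 1 h at room temperature, absorbance 490 nm against DMSO blank.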

Acanthocheilonema viteae = assay: anti-filarial Activity was measured against Acanthocheilonema viteae in jirds at 12.5 mg/kg/day(5 days) dose; type: functional
Method in brief: (§2)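 Jirds with established B. pahangi or A. viteae infections were given drug once daily for 5 days by subcutaneous injection, at the maximum tolerated dose and, where supply allowed, graded lower doses. Tolerance was first checked in noninfected jirds with a single 200 mg/kg oral or subcutaneous dose, watching 72 h for excessive weight loss or death. Macrofilarial suppression was the read-out.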

Onchocerca volvulus [3] = assay: Mean motility score for treated Onchocerca volvulus excluding LLCMK2 feeder cells at a concentration of 5*10e-5 M at 24 h
Onchocerca volvulus [4] = assay: Mean motility score for treated Onchocerca volvulus excluding LLCMK2 feeder cells at a concentration of 5*10e-5 M at 1 h
Onchocerca gutturosa [5] = assay: Mean motility score for treated Onchocerca gutturosa involving LLCMK2 feeder cells at a concentration of 3.05*10e-9 M at 168 h; type: functional; method in brief: as §1
Onchocerca volvulus [6] = assay: Mean motility score for treated Onchocerca volvulus excluding LLCMK2 feeder cells at a concentration of 3.1*10e-6 M at 0.5 h
Onchocerca gutturosa [7] = assay: Mean motility score for treated Onchocerca gutturosa involving LLCMK2 feeder cells at a concentration of 5*10e-5 M at 48 h; type: functional
Method in brief: (§3)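 Single male O. gutturosa worms per well in Eagle's MEM with 10% heat-inactivated fetal calf serum, antibiotics and bicarbonate, over LLCMK2 feeder cells, 5% CO2 in air. Test chemical dissolved in DMSO and diluted into medium; control wells got matched DMSO not exceeding 0.016%. Motility scored 0 (immotile) to 10 (maximum control motility) every 30 min for 4.5 h, then at 1, 2, 3, 4 and 7 days.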

Onchocerca gutturosa [8] = assay: Mean motility score for treated Onchocerca gutturosa involving LLCMK2 feeder cells at a concentration of 5*10e-5 M at 1.5 h; type: functional; method in brief: as §1
Onchocerca gutturosa [9] = assay: Mean motility score for treated Onchocerca gutturosa involving LLCMK2 feeder cells at a concentration of 5*10e-5 M at 4.5 h; type: functional; method in brief: as §1
Brugia pahangi = assay: anti-filarial Activity was measured against Brugia pahangi in jirds at 25 mg/kg/day(5 days) dose; type: functional; method in brief: as §2
Onchocerca volvulus [10] = assay: Mean motility score for treated Onchocerca volvulus excluding LLCMK2 feeder cells at a concentration of 3.1*10e-6 M at 1.5 h
Onchocerca gutturosa [11] = assay: Mean motility score for treated Onchocerca gutturosa involving LLCMK2 feeder cells at a concentration of 5*10e-5 M at 3 h; type: functional; method in brief: as §1
Onchocerca gutturosa [12] = assay: Mean motility score for treated Onchocerca gutturosa involving LLCMK2 feeder cells at a concentration of 5*10e-5 M at 0.5 h; type: functional; method in brief: as §1
Onchocerca gutturosa [13] = assay: Mean motility score for treated Onchocerca gutturosa involving LLCMK2 feeder cells at a concentration of 3.05*10e-9 M at 96 h; type: functional; method in brief: as §1
Onchocerca volvulus [14] = assay: Mean motility score for treated Onchocerca volvulus excluding LLCMK2 feeder cells at a concentration of 5*10e-5 M at 72 h
Onchocerca volvulus [15] = assay: Mean motility score for treated Onchocerca volvulus excluding LLCMK2 feeder cells at a concentration of 3.1*10e-6 M at 96 h
Onchocerca volvulus [16] = assay: Mean motility score for treated Onchocerca volvulus excluding LLCMK2 feeder cells at a concentration of 5*10e-5 M at 96 h
Onchocerca gutturosa [17] = assay: Mean motility score for treated Onchocerca gutturosa involving LLCMK2 feeder cells at a concentration of 5*10e-5 M at 1 h; type: functional; method in brief: as §1
Onchocerca volvulus [18] = assay: Mean motility score for treated Onchocerca volvulus excluding LLCMK2 feeder cells at a concentration of 3.1*10e-6 M at 24 h
Onchocerca gutturosa [19] = assay: Mean motility score for treated Onchocerca gutturosa involving LLCMK2 feeder cells at a concentration of 3.05*10e-9 M at 48 h; type: functional; method in brief: as §1
Onchocerca volvulus [20] = assay: Mean motility score for treated Onchocerca volvulus excluding LLCMK2 feeder cells at a concentration of 3.1*10e-6 M at 2 h
Onchocerca gutturosa [21] = assay: Colorimetric quantification of male Onchocerca gutturosa viability, expressed as % inhibition of formazan formation at 5*10e-5 M conc. by using tetrazolium Dye MTT assay; type: functional
Method in brief: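 Single intact male O. gutturosa, cultured with LLCMK2 feeder cells in MEM + 10% heat-inactivated FCS (5% CO2), drug added from DMSO (≤0.016% DMSO in controls). MTT read after 168 h: worm in 0.5 mg/mL MTT, 30 min at 36.5 °C, formazan solubilized in DMSO 1 h at room temperature, absorbance 490 nm vs DMSO blank.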

Onchocerca gutturosa [22] = assay: Mean motility score for treated Onchocerca gutturosa involving LLCMK2 feeder cells at a concentration of 5*10e-5 M at 2.5 h; type: functional; method in brief: as §1
Onchocerca gutturosa [23] = assay: Mean motility score for treated Onchocerca gutturosa involving LLCMK2 feeder cells at a concentration of 5*10e-5 M at 72 h; type: functional; method in brief: as §3
Onchocerca gutturosa [24] = assay: Mean motility score for treated Onchocerca gutturosa involving LLCMK2 feeder cells at a concentration of 5*10e-5 M at 96 h; type: functional; method in brief: as §3
Onchocerca gutturosa [25] = assay: Mean motility score for treated Onchocerca gutturosa involving LLCMK2 feeder cells at a concentration of 3.05*10e-9 M at 3 h; type: functional; method in brief: as §1
Onchocerca volvulus [26] = assay: Mean motility score for treated Onchocerca volvulus excluding LLCMK2 feeder cells at a concentration of 3.1*10e-6 M at 48 h
Onchocerca volvulus [27] = assay: Mean motility score for treated Onchocerca volvulus excluding LLCMK2 feeder cells at a concentration of 5*10e-5 M at 48 h
Onchocerca volvulus [28] = assay: Mean motility score for treated Onchocerca volvulus excluding LLCMK2 feeder cells at a concentration of 3.1*10e-6 M at 72 h

Compound	Motility (Onchocerca gutturosa [1])	Inhibition (Onchocerca volvulus [2])	Suppression (Acanthocheilonema viteae)	Motility (Onchocerca volvulus [3])	Motility (Onchocerca volvulus [4])	Motility (Onchocerca gutturosa [5])	Motility (Onchocerca volvulus [6])	Motility (Onchocerca gutturosa [7])	Motility (Onchocerca gutturosa [8])	Motility (Onchocerca gutturosa [9])	Suppression (Brugia pahangi)	Motility (Onchocerca volvulus [10])	Motility (Onchocerca gutturosa [11])	Motility (Onchocerca gutturosa [12])	Motility (Onchocerca gutturosa [13])	Motility (Onchocerca volvulus [14])	Motility (Onchocerca volvulus [15])	Motility (Onchocerca volvulus [16])	Motility (Onchocerca gutturosa [17])	Motility (Onchocerca volvulus [18])	also measured
C/C(=N\NC(=S)N1CCCCCC1)c1ccccn1	9.3	39.6%	-16%	1.6	8.4	3.5	6.6	0	4.8	1.8	84%	6.4	2.2	6	5.5	1	0	0.3	4.8	3.4	Motility (Onchocerca gutturosa [19]): 6.8; Motility (Onchocerca volvulus [20]): 6.6; Inhibition (Onchocerca gutturosa [21]): 90.3%; Motility (Onchocerca gutturosa [22]): 3.8; Motility (Onchocerca gutturosa [23]): 0; Motility (Onchocerca gutturosa [24]): 0; Motility (Onchocerca gutturosa [25]): 8.8; Motility (Onchocerca volvulus [26]): 0.6; Motility (Onchocerca volvulus [27]): 1; Motility (Onchocerca volvulus [28]): 1
C/C(=N\NC(S)=Nc1ccccc1N)c1ccccn1	7.3	65.3%	28%	4.4	5	4.5	8	8.3	9.5	9.5	100%	4.4	9.3	10	6.8	2.4	0.4	0.6	10	1.6	Motility (Onchocerca gutturosa [19]): 6.3; Motility (Onchocerca volvulus [20]): 6; Inhibition (Onchocerca gutturosa [21]): 72.9%; Motility (Onchocerca gutturosa [22]): 9.5; Motility (Onchocerca gutturosa [23]): 1.6; Motility (Onchocerca gutturosa [24]): 1.5; Motility (Onchocerca gutturosa [25]): 7.5; Motility (Onchocerca volvulus [26]): 2; Motility (Onchocerca volvulus [27]): 3.6; Motility (Onchocerca volvulus [28]): 1.2
